Entries after “also recorded” stand apart in the source; their conditions may differ. {56-FAM} = 6-carboxyfluorescein label (IDT code)
Experiments:
[1] = target: T1, hP13 ZnF5-WWE1-WWE2 W611A mutant (Homo sapiens, UniProt Q7Z2W4, W611A); assay: Differential scanning fluorimetry; format: binding; conditions: protein 8 μM, DSF
WWE domain from RNF-146 = conditions: ref Wang et al., 2012; cited from earlier work
[2] = target: hP13 ZnF5-WWE1-WWE2 (wild type) (Homo sapiens, UniProt Q7Z2W4); assay: Differential scanning fluorimetry; format: binding; conditions: protein 8 μM, DSF
How it was run: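 His-GB1-tagged human fragment (residues 507–699) expressed in E. coli Rosetta2, TEV-cleaved, purified by Ni2+, gel filtration and Q flow-through. TM from Boltzmann fit; ΔTM = TM with ligand minus without; two repeats.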

hP13 ZnF5-WWE1-WWE2 = hP13 ZnF5-WWE1-WWE2 (Homo sapiens, UniProt Q7Z2W4); assay: FP RNA binding assay; conditions: FAM-labeled RNA 5 nM, 300 mM KCl
[3] = target: mouse PARP13 (mP13) ZnF5-WWE1-WWE2 (residues 476-673) (mouse) (UniProt Q3UPF5); assay: SEC-MALS
[4] = target: hP13 ZnF5-WWE1-WWE2 R682A mutant (Homo sapiens, UniProt Q7Z2W4, R682A); assay: Fluorescence polarization; format: binding; conditions: R682A versus wild-type hP13 ZnF5-WWE1-WWE2
How it was run: (§1)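 QuickChange point mutants of human fragment (residues 507–699), His-GB1 fusion, expressed in Rosetta2 (0.2 mM IPTG, 16°C, 18 h), TEV-cleaved, purified by Ni2+, gel filtration, Q flow-through. Quadratic 1:1 KD fit; ≥3 experiments, mean ± SD.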

WWE domain of RNF-146 = assay: Fluorescence polarization; conditions: direct FP binding, probe 5 nM
[5] = target: hP13 ZnF5-WWE1-WWE2 R577A mutant (Homo sapiens, UniProt Q7Z2W4, R577A); assay: Fluorescence polarization; format: binding; conditions: R577A versus wild-type hP13 ZnF5-WWE1-WWE2
How it was run: as §1

[6] = target: T1, hP13 ZnF5-WWE1-WWE2 W611A mutant; assay: Fluorescence polarization; conditions: direct FP binding, probe 5 nM
How it was run: as §1

Chain of hP13 ZnF5-WWE1-WWE2 (wild type) (Q7Z2W4 507-699): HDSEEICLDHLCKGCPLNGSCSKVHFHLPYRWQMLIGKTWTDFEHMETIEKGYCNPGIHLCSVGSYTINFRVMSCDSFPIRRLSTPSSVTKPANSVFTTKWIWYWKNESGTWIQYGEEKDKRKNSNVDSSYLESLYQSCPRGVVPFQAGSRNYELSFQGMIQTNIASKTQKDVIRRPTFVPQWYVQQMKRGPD
T1 sequence (Q7Z2W4 507-699 W611A): as the sequence (Q7Z2W4 507-699) above, with W105A counted along it
Chain of hP13 ZnF5-WWE1-WWE2 (Q7Z2W4 507-699): as the sequence (Q7Z2W4 507-699) above
Chain of hP13 ZnF5-WWE1-WWE2 R682A mutant (Q7Z2W4 507-699 R682A): as the sequence (Q7Z2W4 507-699) above, with R176A counted along it
Chain of hP13 ZnF5-WWE1-WWE2 R577A mutant (Q7Z2W4 507-699 R577A): as the sequence (Q7Z2W4 507-699) above, with R71A counted along it

Row | Compound | change in thermal stability in presence of ligand (in words) [1] | binding (in words) (WWE domain from RNF-146) | change in thermal stability in presence of ligand (in words) [2] | other results
1 | Nc1ncnc2c1ncn2[C@@H]1O[C@H](COP(=O)(O)OP(=O)(O)OC[C@H]2OC(O)[C@H](O)[C@@H]2O)[C@@H](O)[C@H]1O (some centres unmarked) [ADPr, ADP-ribose] | did not show an increase in thermal stability | do not bind | increase in the thermal stability; also recorded: increased hP13 ZnF5-WWE1-WWE2 thermal stability | 
2 | Nc1ncnc2c1ncn2[C@@H]1O[C@H](COP(=O)(O)OP(=O)(O)OP(=O)(O)O)[C@@H](O)[C@H]1O [ATP] | did not show an increase in thermal stability |  | increase in the thermal stability | 
3 | Nc1ncnc2c1ncn2[C@@H]1O[C@H](COP(=O)(O)O)[C@@H](O)[C@H]1O[C@@H]1O[C@H](COP(=O)(O)O)[C@@H](O)[C@H]1O [iso-ADPr] |  | capable of binding | increase in thermal stability in the presence of iso-ADPr, but to a lesser extent than seen with ADPr | 
4 | /56-FAM/rArArArCrArArArArArArArGrArCrGrArArArArA (AAACAAAAAAAGACGAAAAA; RNA, 5' {56-FAM}, backbone not given here) [RNA-FAM] |  |  |  | RNA binding (in words) (hP13 ZnF5-WWE1-WWE2): unable to bind
5 | mouse PARP13 (mP13) ZnF5-WWE1-WWE2 (residues 476-673) (from UniProt Q3UPF5 476-673) (domain or fragment) |  |  |  | percent of the scattering mass in the dimer peak [3]: 4%; stoichiometry N [3]: 2
6 | γ-(6-Aminohexyl)-ATP-6-FAM [ATP-FAM] |  |  |  | binding affinity, fold weaker than wild type [4]: 1.2 fold; binding to probe (in words) (WWE domain of RNF-146): no evidence of binding; also recorded: no indication of binding; binding affinity, fold weaker than wild type [5]: 1.1 fold; binding to probe (in words) [6]: no evidence of binding; also recorded: no indication of binding

From paper PMC9720839 (Cell reports, 2022)
